Measured values from ChEMBL document CHEMBL1240328, “Selective compounds define Hsp90 as a major inhibitor of apoptosis in small-cell lung cancer” (Nat Chem Biol, 2007).
Calls of active or inactive are those of the source. The rule behind the calls is not given here.

Tests used:
[1] = biological target: Heat shock protein HSP 90-beta (Homo sapiens) (UniProt P08238); test: Effect on HSP90-mediated Bcl-2 expression in human NCI-H526 cells at 25 uM after 24 hrs by Western blot analysis; format: cell-based
Chain of Heat shock protein HSP 90-beta (Homo sapiens) (P08238 whole entry): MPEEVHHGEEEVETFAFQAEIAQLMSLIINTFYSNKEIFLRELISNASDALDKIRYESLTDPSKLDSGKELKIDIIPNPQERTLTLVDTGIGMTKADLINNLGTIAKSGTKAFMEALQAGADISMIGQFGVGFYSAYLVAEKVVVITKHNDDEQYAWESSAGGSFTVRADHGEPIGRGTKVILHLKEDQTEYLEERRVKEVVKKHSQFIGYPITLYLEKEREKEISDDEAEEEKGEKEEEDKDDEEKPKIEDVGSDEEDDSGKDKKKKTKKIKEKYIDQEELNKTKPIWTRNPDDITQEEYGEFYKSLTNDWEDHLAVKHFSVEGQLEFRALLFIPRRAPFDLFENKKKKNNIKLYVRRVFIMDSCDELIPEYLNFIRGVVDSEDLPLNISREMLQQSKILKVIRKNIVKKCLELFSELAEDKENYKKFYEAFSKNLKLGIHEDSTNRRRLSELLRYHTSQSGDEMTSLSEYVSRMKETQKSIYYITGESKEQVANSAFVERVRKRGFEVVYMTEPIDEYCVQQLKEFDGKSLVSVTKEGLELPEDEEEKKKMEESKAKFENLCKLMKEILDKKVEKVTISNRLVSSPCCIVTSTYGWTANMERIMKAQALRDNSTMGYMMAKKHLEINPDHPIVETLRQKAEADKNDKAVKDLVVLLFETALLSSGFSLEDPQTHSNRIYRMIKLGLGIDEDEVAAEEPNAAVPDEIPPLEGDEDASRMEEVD
Summary of the method: (§1)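 NCI-H526 cells were exposed for 24 h to drug or DMSO vehicle. Lysates were made in 50 mM Tris pH 7.4, 150 mM NaCl, 1% NP-40 and quantified by BCA. Western blot used 20–100 µg protein per lane, with β-actin as loading control.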

[2] = biological target: Heat shock protein HSP 90-beta (Homo sapiens) (UniProt P08238); test: Inhibition of HSP90-mediated antiapoptotic activity in human NCI-H69 cells assessed as mitochondrial membrane depolarization at 5 uM after 72 hrs by JC-1 staining-based flow cytometry; format: cell-based
Summary of the method: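 Mitochondrial membrane potential was measured by JC-1 staining and flow cytometry. Depolarization was scored as a shift to cells emitting only green fluorescence. The mitochondrial uncoupler CCCP served as positive control.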

SK-BR-3 [3] = test: Inhibition of HSP70-mediated antiapoptotic activity in human SKBR3 cells assessed as increase in caspase-3 activity after 24 hrs by Western blot analysis; format: cell-based
[4] = biological target: Heat shock protein HSP 90-beta (Homo sapiens) (UniProt P08238); test: Inhibition of HSP90-mediated antiapoptotic activity in human SKBR3 cells assessed as induction of cell growth arrest at 50 uM after 24 hrs by propidium iodide staining-based flow cytometry; conditions: SK-BR-3
[5] = biological target: Heat shock protein HSP 90-beta (Homo sapiens) (UniProt P08238); test: Inhibition of HSP90-mediated antiapoptotic activity in human NCI-H526 cells assessed as induction of caspase-9 cleavage at 10 uM after 24 hrs by Western blot analysis; format: cell-based
Summary of the method: (§2)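 NCI-H526 cells at 60–70% confluence were exposed to drug or DMSO for 24 h. Lysed in 50 mM Tris pH 7.4, 150 mM NaCl, 1% NP-40, with protein measured by BCA. 20–100 µg run on SDS-PAGE and blotted to nitrocellulose. Probed with cleaved-protein antibodies and peroxidase secondary at 1:5,000, with β-actin as loading control.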

NCI-H526 [6] = test: Inhibition of HSP70-mediated antiapoptotic activity in human NCI-H526 cells assessed as induction of caspase-3 cleavage after 24 hrs by Western blot analysis; format: cell-based
Summary of the method: (§3)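 NCI-H526 cells were treated for 24 h. PARP and caspase-3 cleavage were read by western blot of lysates in Tris/NaCl/NP-40 buffer. Apaf-1 complexes were immunoprecipitated with Apaf-1 antibody, using control IgG, then blotted.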

[7] = biological target: Heat shock protein HSP 90-beta (Homo sapiens) (UniProt P08238); test: Inhibition of HSP90-mediated antiapoptotic activity in human NCI-H526 cells assessed as release of Apaf-1 from chaperon complex at 20 uM after 1 hr by Western blot analysis; format: cell-based
Summary of the method: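 NCI-H526 cells treated with 20 µM for the indicated times. Complexes immunoprecipitated with Apaf-1 or caspase-9 antibodies, with control IgG alongside. Co-precipitated proteins identified by western blot.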

[8] = biological target: Heat shock protein HSP 90-beta (Homo sapiens) (UniProt P08238); test: Inhibition of HSP90-mediated antiapoptotic activity in human SKBR3 cells assessed as induction of caspase-9 cleavage at 50 uM after 24 hrs by Western blot analysis; format: cell-based; conditions: SK-BR-3
Summary of the method: (§4)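 SKBr3 cells at 60–70% confluence were exposed to drug or DMSO vehicle. Lysis was in 50 mM Tris pH 7.4, 150 mM NaCl, 1% NP-40, with protein measured by BCA. Lysates of 20–100 µg were run on SDS-PAGE, blotted to nitrocellulose, probed with primary antibodies and detected with a peroxidase-conjugated secondary (1:5,000). Loading was checked with β-actin or PI(3)K p85.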

[9] = biological target: Heat shock protein HSP 90-beta (Homo sapiens) (UniProt P08238); test: Inhibition of HSP90-mediated antiapoptotic activity in human SKBR3 cells assessed as induction of caspase-3 cleavage at 50 uM after 24 hrs by Western blot analysis; format: cell-based; conditions: SK-BR-3; summary of the method: as §4
[10] = biological target: Heat shock protein HSP 90-beta (Homo sapiens) (UniProt P08238); test: Inhibition of HSP90-mediated antiapoptotic activity in human NCI-H526 cells assessed as subG1 accumulation at 15 uM after 72 hrs by propidium iodide staining-based flow cytometry; format: cell-based
Summary of the method: (§5)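 SCLC cells treated for 72 h with graded doses. Mitochondrial membrane potential read by flow cytometry after JC-1 staining, with green-only emission indicating depolarization. Sub-G1 DNA content read after propidium iodide staining. CCCP used as positive control. n = 3 repeat experiments.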

[11] = biological target: Heat shock protein HSP 90-beta (Homo sapiens) (UniProt P08238); test: Effect on HSP90-mediated Bcl-XL expression in human NCI-H526 cells at 25 uM after 24 hrs by Western blot analysis; format: cell-based; summary of the method: as §1
[12] = biological target: Heat shock protein HSP 90-beta (Homo sapiens) (UniProt P08238); test: Inhibition of HSP90-mediated antiapoptotic activity in human NCI-N417 cells assessed as subG1 accumulation at 5 uM after 72 hrs by propidium iodide staining-based flow cytometry; format: cell-based; conditions: NCI-H417
Summary of the method: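 Asynchronously growing cells were treated with compound, stained with propidium iodide and analysed by flow cytometry. The read-out was the percentage of cells with sub-G1 DNA content.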

[13] = biological target: Heat shock protein HSP 90-beta (Homo sapiens) (UniProt P08238); test: Effect on HSP90-mediated survivin expression in human NCI-H526 cells at 25 uM after 24 hrs by Western blot analysis; format: cell-based; summary of the method: as §1
[14] = biological target: Heat shock protein HSP 90-beta (Homo sapiens) (UniProt P08238); test: Inhibition of HSP90-mediated antiapoptotic activity in human NCI-H526 cells assessed as induction of caspase-3 cleavage at 10 uM after 72 hrs by fluorescence assay in presence of caspase-9 inhibitor Z-LEHD-FMK; format: cell-based
[15] = biological target: Heat shock protein HSP 90-beta (Homo sapiens) (UniProt P08238); test: Inhibition of HSP90-mediated antiapoptotic activity in human SKBR3 cells assessed as induction of caspase-3 cleavage at 20 uM after 24 hrs by Western blot analysis; format: cell-based; conditions: SK-BR-3; summary of the method: as §4
[16] = biological target: Heat shock protein HSP 90-beta (Homo sapiens) (UniProt P08238); test: Inhibition of HSP90-mediated antiapoptotic activity in human NCI-H187 cells assessed as subG1 accumulation at 15 uM after 72 hrs by propidium iodide staining-based flow cytometry; format: cell-based; summary of the method: as §5
[17] = biological target: Heat shock protein HSP 90-beta (Homo sapiens) (UniProt P08238); test: Inhibition of HSP90-mediated antiapoptotic activity in human SKBR3 cells assessed as induction of caspase-9 cleavage at 400 uM after 24 hrs by Western blot analysis; format: cell-based; conditions: SK-BR-3; summary of the method: as §4
[18] = biological target: Heat shock protein HSP 90-beta (Homo sapiens) (UniProt P08238); test: Inhibition of HSP90-mediated antiapoptotic activity in human NCI-H526 cells assessed as reduction in BAD phosphorylation at 50 uM after 24 hrs by Western blot analysis; format: cell-based
SK-BR-3 [19] = test: Inhibition of HSP70-mediated antiapoptotic activity in human SKBR3 cells assessed as release of Apaf-1 from chaperon complex after 24 hrs by Western blot analysis; format: cell-based
Summary of the method: (§6)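 SKBr3 cells were treated for 24 h. Lysates were probed by western blot for caspase-3 and PARP cleavage. Apaf-1 complexes were pulled down with Apaf-1 antibody (with control IgG) and immunoblotted.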

[20] = biological target: Heat shock protein HSP 90-beta (Homo sapiens) (UniProt P08238); test: Inhibition of HSP90-mediated antiapoptotic activity in human NCI-H526 cells assessed as induction of caspase-2 cleavage at 10 uM after 24 hrs by Western blot analysis; format: cell-based; summary of the method: as §2
[21] = biological target: Heat shock protein HSP 90-beta (Homo sapiens) (UniProt P08238); test: Inhibition of HSP90-mediated antiapoptotic activity in human MCF7 cells assessed as induction of PARP cleavage at 400 uM after 24 hrs by Western blot analysis; format: cell-based
NCI-H526 [22] = test: Inhibition of HSP70-mediated antiapoptotic activity in human NCI-H526 cells assessed as release of Apaf-1 from chaperon complex after 24 hrs by Western blot analysis; format: cell-based; summary of the method: as §3
SK-BR-3 [23] = test: Inhibition of HSP70-mediated antiapoptotic activity in human SKBR3 cells assessed as induction of PARP cleavage after 24 hrs by Western blot analysis; format: cell-based; summary of the method: as §6
[24] = biological target: Heat shock protein HSP 90-beta (Homo sapiens) (UniProt P08238); test: Inhibition of HSP90-mediated antiapoptotic activity in human SKBR3 cells assessed as induction of caspase-9 cleavage at 20 uM after 24 hrs by Western blot analysis; format: cell-based; conditions: SK-BR-3; summary of the method: as §4

O=CN1CC/C(=C/c2ccc3c(c2)OCO3)C1=O
Activity [1]: inactive
Activity [2]: inactive
inhibition (SK-BR-3 [3]): Active
Activity [4]: inactive
Activity [5]: inactive
inhibition (NCI-H526 [6]): inactive
Activity [7]: inactive
Activity [8]: inactive
Activity [9]: inactive
Activity [10]: inactive
Activity [11]: inactive
Activity [12]: inactive
Activity [13]: inactive
Activity [14]: inactive
Activity [15]: inactive
Activity [16]: inactive
Activity [17]: inactive
Activity [18]: inactive
inhibition (SK-BR-3 [19]): inactive
Activity [20]: inactive
Activity [21]: inactive
inhibition (NCI-H526 [22]): inactive
inhibition (SK-BR-3 [23]): Active
Activity [24]: inactive
